In paper PMC7919060 (ACS chemical neuroscience, 2020):
Structures can show the parent of a compound that is named as a salt. Where two headings read alike, the source gives them in different places.

Legend:
MDR1-MDCK cell monolayer = assay: Permeability and efflux in MDR1-MDCK cell monolayer; assay type: in vitro ADME
[1] = Mouse pharmacokinetics, single IP dose 10 mg/kg; assay type: in vivo, CD-1 mice
brain GlcCer [2] = settings: normal mice, 60 mg/kg; cited from earlier work
[3] = Stability to mouse liver microsomes; assay type: in vitro ADME; settings: CD-1, mouse, pH 7.4
Outline: (§1)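 Test compound at 1 μM with 0.5 mg/mL liver microsomes (CD-1 mouse or human), 1.7 mM β-NADPH, 0.1 M phosphate pH 7.4, 3.3 mM MgCl₂, 37 °C, final DMSO <0.1%. Aliquots at 0–60 min (seven points) were quenched in cold acetonitrile with internal standard. Parent remaining was measured by LC-MS/MS. Half-life was taken from ln(remaining) versus time.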

[4] = Stability to human liver microsomes; assay type: in vitro ADME; settings: pH 7.4
Outline: as §1

P-glycoprotein (MDR1) = assay: Permeability and efflux in MDR1-MDCK cell monolayer; assay type: in vitro ADME; settings: dog, MDCK-MDR1
[5] = assay type: in vivo, D409V/D409V mice of C57BL/6 background; settings: both, C57BL/6 (Gba D409V/D409V), mouse, ip, 10 mg/kg
Outline: (§2)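 Gba D409V/D409V mice (C57BL/6 background) received CBE 25 mg/kg IP daily for 14 days from postpartum day 15. Test compound (10 mg/kg qd IP, citrate-saline) or buffer alone was coadministered; 8–11 mixed-gender mice per group. Sacrifice was 2 h after final dose. Brain GlcCer and GlcSph were separated from galactosyl analogues and quantified by LC-MS/MS. Values were normalised to tissue weight (pmol/mg) relative to vehicle controls; Student's t test.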

brain GlcCer and GlcSph = assay type: in vivo, D409V/D409V mice of C57BL/6 background; settings: CBE mice
Outline: as §2

brain GlcCer [6] = assay: In vivo reduction of brain glucosylceramide in normal mice; settings: normal C57BL/6 mice, IP
Outline: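 Female or male C57BL/6 mice, 6–8 weeks old, on regular chow, given test compound or vehicle IP daily for 3 days. Injection volume was 1% of body weight. Two dose-response runs were done: 30, 10, 1 mg/kg and 1.0–0.03 mg/kg. Whole brain was homogenised in sucrose buffer, then chloroform/methanol extracted and subjected to alkaline methanolysis. Extract was normalised to 2 μmol phospholipid phosphate. GlcCer was quantified by HPTLC against standards.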

[7] = mouse, IP, 10 mg/kg, single dose

## O=C(CC1Cc2ccccc2C1)N[C@H](CN1CCCC1)[C@H](O)c1ccc2c(c1)OCCO2 [Compound 2]
MDR1-MDCK cell monolayer; MDR1-MDCK cell monolayer
  efflux ratio: 298
MDR1-MDCK cell monolayer; MDR1-MDCK cell permeability
  Papp A-B: 0.14 ×10⁻⁶ cm/s
  Papp B-A: 40.8 ×10⁻⁶ cm/s
[1]; [7]
  brain AUC: 36 ng·h/g
  cumulative B/P ratio (brain AUC/plasma AUC): 0.11
  plasma AUC: 317 ng·h/mL
Brain GlcCer [2]
  reduction in brain GlcCer: 17%

## CC(C)(NC(=O)O[C@@H]1CN2CCC1CC2)c1csc(-c2ccc(F)cc2)n1 [Compound 3, reference compound]
[3]
  half-life at 1 μM: > 60 min
[4]
  half-life at 1 μM: > 60 min
P-glycoprotein (MDR1)
  Papp A→B: 0.58 ×10⁻⁶ cm/s
  Papp B→A: 49 ×10⁻⁶ cm/s
[1]; female, CD-1, mouse, plasma, ip, 10 mg/kg
  AUC: 7160 ng·h/mL
[1]; [7]
  brain AUC: 6188 ng·h/g
[5]; brain
  concentration at 2 h: 493 ng/g
[5]; spleen
  concentration at 2 h: 4570 ng/g
Brain GlcCer and GlcSph; IP 10 mg/kg qd for 14 days
  reduction in brain GlcCer: 26%
  reduction in brain GlcSph: 35%

## O=C(CC1Cc2ccccc2C1)N[C@H](CN1CCCC1)[C@H](O)c1ccc(OC(F)(F)F)cc1 [Compound 17, 2-(2,3-Dihydro-1H-inden-2-yl)-N-((1R,2R)-1-hydroxy-3-(pyrrolidin-1-yl)-1-(4-(trifluoromethoxy)phenyl)propan-2-yl)acetamide]
[3]
  half-life at 1 μM: 37 min
P-glycoprotein (MDR1)
  Papp A→B: 0.95 ×10⁻⁶ cm/s
  Papp B→A: 56.6 ×10⁻⁶ cm/s
[1]; [7]
  brain AUC: 1046 ng·h/g
[1]; mouse, IP, 10 mg/kg, brain AUC relative to 2
  increase in overall brain exposure vs 2: ~30 fold
[1]; mouse, single 10 mg/kg IP dose
  total brain exposure (AUC) as percentage of that of Genz-682452: about 20%
Brain GlcCer [6]; 1 mg/kg for 3 days
  reduction in brain GlcCer: about 34%
Brain GlcCer [6]; 30 mg/kg for 3 days
  reduction in brain GlcCer (printed as negative change): −41%
[5]; brain
  concentration at 2 h: 134 ng/g
[5]; spleen
  concentration at 2 h: 4880 ng/g
Brain GlcCer and GlcSph; IP 10 mg/kg qd for 14 days
  reduction in brain GlcCer: 19%
  reduction in brain GlcSph: 39%
Brain GlcCer and GlcSph; selectivity vs galactosylceramide synthase, data not shown
  effect on brain levels of galactosylceramide and galactosylsphingosine: lack of effect

## CCCCCCCC(=O)N[C@H](CN1CCCC1)[C@H](O)c1ccc2c(c1)OCCO2 [eliglustat, eliglustat tartrate, reference compound]
[4]
  half-life at 1 μM: 12.5 min
Brain GlcCer and GlcSph; IP 10 mg/kg qd for 14 days
  activity on brain glycosphingolipids in CBE mouse assay: inactive
